High-throughput results from PubChem.
Only some compounds are listed: those with a hit (about 1.6% of all), similar ones and a draw of the others.
GALR2 blocker – GALR2 antagonists in receptor-expressing cells, primary screen. actives 0.39% (n = 140,000). inhibition, % at 4 µM. antagonist mode. AID 828, 2007. Galanin receptor type 2 (Homo sapiens), O43603; in the data active = inhibition above about 27%;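 also: cells stimulated with galanin 1-16 at roughly its EC80; 0% = agonist challenge control and 100% = basal control without agonist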
Target sequence (O43603 whole entry, looked up): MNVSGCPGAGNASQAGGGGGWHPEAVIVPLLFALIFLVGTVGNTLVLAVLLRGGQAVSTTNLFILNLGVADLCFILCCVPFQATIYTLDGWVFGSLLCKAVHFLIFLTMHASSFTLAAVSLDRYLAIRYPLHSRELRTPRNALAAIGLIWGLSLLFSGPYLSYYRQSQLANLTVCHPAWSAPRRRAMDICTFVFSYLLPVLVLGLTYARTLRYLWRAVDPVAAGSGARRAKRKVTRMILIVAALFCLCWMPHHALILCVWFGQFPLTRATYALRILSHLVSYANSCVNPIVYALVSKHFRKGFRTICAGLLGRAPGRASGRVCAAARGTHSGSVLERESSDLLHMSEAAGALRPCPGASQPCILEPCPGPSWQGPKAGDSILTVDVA
S1P2 blocker – human S1P2 receptor antagonists, primary screen, cell-based | Sphingosine 1-phosphate receptor 2 (Homo sapiens), O95136 | cell-based S1P2 antagonist assay, inhibition at 5 uM | inhibition, % at 5 µM | actives 0.21% (n = 97,000) | AID 736, 2007; in the data active = inhibition above about 45%;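 also: CRE beta-lactamase reporter cells expressing human S1P2 stimulated with S1P; 0% = agonist at EC80 alone and 100% = agonist plus reference antagonist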
GALR2 agonist – GALR2 receptor agonists, primary screen, cell-based. Galanin receptor type 2 (Homo sapiens), O43603. GALR2-expressing cells, agonist activation read-out. activation, % (test concentration not listed). actives 0.48% (n = 140,000). AID 803, 2007; in the data active = activation above about 5%, passing the limit was not always enough;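 also: 0% = vehicle buffer wells and 100% = reference agonist at full effect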
HIV Rev-RRE inh – HIV-1 Rev-RRE binding inhibitors, primary screen, biochemical, FRET, protein-RNA interaction | P05866 | Rev peptide-RRE RNA binding | inhibition, % at 8 µM | actives 0.79% (n = 97,000);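 active = inhibition above the screen-wide mean plus 3 SD, cut at about 35% in these data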;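 also: 0% = median DMSO wells and 100% = median Neomycin B control wells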
Target sequence (P05866 whole entry, looked up): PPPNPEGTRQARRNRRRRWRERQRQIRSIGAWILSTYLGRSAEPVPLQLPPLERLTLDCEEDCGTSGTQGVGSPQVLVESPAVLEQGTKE
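Test system: Cy5-tagged RRE RNA duplex with fluorescein-tagged Rev peptide; Probe or stimulus: labelled Rev peptide; Schedule: 5 min preincubation and 15 min binding, 25 °C; Signal: FRET fluorescence readout; Evaluation: % inhibition from 671/540 nm acceptor-to-donor ratio, scaled between controls; Control set: DMSO and neomycin B.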
S1P2 ag – S1P2 receptor agonists, primary screen, cell-based; Sphingosine 1-phosphate receptor 2 (Homo sapiens), O95136; S1P2-expressing cell line, agonist reporter read-out; activation, % at 4.5 µM; actives 0.46% (n = 97,000); AID 729, 2007; in the data active = activation above about 16%;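 also: 0% = vehicle low control and 100% = maximal reference agonist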
Starred values were filed as active, the others as inactive; x = no result given; [ ] = another dose, or the depositor's remark.

SMILES	GALR2 blocker	S1P2 blocker	GALR2 agonist	HIV Rev-RRE inh	S1P2 ag
Cc1cc(Br)ccc1NC(=O)CN1C(=O)C2C3CC(c4ccccc4)C(C3)C2C1=O (stereo unspecified)	3	17	-1	4	-7
Cc1ccc(C2C(C#N)=C(N)Oc3c2sc2ccccc32)o1 (stereo unspecified)	9	11	-3	94*[fluorescence artefact?]	-3
Cc1noc(C)c1COc1ccc(C(=O)OCc2nnc(-c3ccc(Cl)cc3)o2)cc1	-3	5	0	3	-3
CN(C)c1nc(N)nc(CSc2nc3cc(Cl)ccc3o2)n1	-6	-5	-1	6	7
COC(=O)C1=CN(Cc2cccs2)C=C(C(=O)OC)C1c1cccc(OC)c1OC	-10	-9	1	1	21*
COc1cc2nc(CN(C)Cc3nc4ccccc4c(=O)[nH]3)[nH]c(=O)c2cc1OC	-6	-15	-3	12	6
CN(C)c1ccc(/C=C/C(=O)c2cccc(Br)c2)cc1	5	13	-2	131*[fluorescence artefact?]	-8
CCOC(=O)CS(=O)(=O)c1nc(-c2ccccc2)cc(C(F)(F)F)n1	59*	-8	7	6	-3
CN=Cc1sc2ccccc2c1O	-9	24	-1	1	0
OCCCc1nc2n(n1)C(c1cccs1)C=C(c1ccc(Br)cc1)N2 (stereo unspecified)	2	15	0	135*[fluorescence artefact?]	-5
Cc1cccn2c(=O)c3cc(C#N)c(=NC(=O)c4ccncc4)n(CCCOC(C)C)c3nc12	-13	-13	2	22	18*
CCOc1cc(N(CC)CC)ccc1/C=C(/C#N)c1nc2ccccc2[nH]1	23	6	-1	132*[fluorescence artefact?]	12
COc1ccc(C(=O)Nc2ccc(-c3ccc(NC(=O)c4ccc(OC)cc4)c(OC)c3)cc2OC)cc1	-2	x	6.2*	x	x
Cc1ccc(NC(=O)c2ccccc2N(C)S(=O)(=O)c2ccccc2)c(C)c1	-10	x	-1	x	x
CCOCCCn1c(=NC(=O)c2cccnc2)c(C(=O)OCC)cc2c(=O)n3ccccc3nc21	-10	-28	6.0*	11	10
CC(C)CN(C(=O)CSc1nncs1)c1c(N)n(CC(C)C)c(=O)[nH]c1=O	-9	-2	-1	-5	-3
C[C@H](NS(=O)(=O)c1ccccc1)C(=O)OCC(=O)NC(=O)Nc1ccc2c(c1)OCCO2	-4	x	0	x	x
O=c1[nH][nH]c(-c2ccccc2)c1C=Nc1cccc(Cl)c1	0	25	-2	0	-2
COC(=O)[C@@H]1C[C@]2(OC(=O)c3ccccc3)C=CC(=O)C[C@@H]2N1C(=O)OCc1ccccc1	28*	x	-1	x	x
C/C(=N\NC(=O)c1nn(C)c(C)c1Br)c1cccc(NC(=O)c2ccoc2C)c1	-5	x	-1	x	x
Cc1ccc(C2C(C#N)=C(N)SC(N)=C2C#N)cc1	0	1	0	59*	-4
Cc1ccc2nc(SC(C(=O)c3ccccc3)c3ccccc3)nc(C)c2c1 (stereo unspecified)	11	x	0	x	x
Cc1cc(-n2c(=O)c(C#N)cc3c(=O)n4cccc(C)c4nc32)no1	-7	x	19*	x	x
Fc1ccc(C2=CC(c3ccc(Br)o3)n3ncnc3N2)cc1 (stereo unspecified)	18	x	0	x	x
CCCN1C(=O)/C(=C/c2ccc(N3CCCC3)c(C)c2)NC1=S	0	40	-1	139*[fluorescence artefact?]	-7
SMILES	GALR2 blocker	S1P2 blocker	GALR2 agonist	HIV Rev-RRE inh	S1P2 ag
Oc1c(C=Nc2cccnc2)sc2ccccc12	10	7	0	23	-2
N#CC1=C(N)SC(N)=C(C#N)C1c1ccoc1	-3	-7	-1	86*[fluorescence artefact?]	-2
CCn1c(C)nc2cc(C(=O)OC(C(F)(F)C(F)F)C(F)(F)C(F)F)ccc21	7	70*	0	12	-9
O=C(O)c1ccc(/C=N/N2CCN(Cc3ccccc3)CC2)cc1	-2	x	0	x	x
CCOC(=O)c1ccc(NCn2c(=O)oc3ccccc32)cc1	10	16	0	55*	-3
Cc1ccc2nc3sc(C(=O)N4CCCc5ccccc54)c(N)c3cc2c1	-2	-6	-2	49*	-4
Cc1cc(C)c(S(C)(=O)=O)c(Sc2ccc(Cl)cc2)n1	0	7	-4	9	-6
CCOC(=O)N1CCN(c2cc(NCCC(=O)O)c3c4c(onc24)-c2ccccc2C3=O)CC1	6	x	0	x	x
CC1=CC2=NC(=O)/C(=C\c3cc(C)n(-c4ccccc4F)c3C)C(=N)N2O1	7	x	5.4*	x	x
Fc1ccc2[nH]c3c(N4CCN(c5ccccc5)CC4)ncnc3c2c1	23	x	0	x	x
Fc1ccc(C2CC(c3ccco3)=NN2c2ccccc2)cc1 (stereo unspecified)	-6	-2	6	0	5
COc1cc(/C=C2\SC(c3ccc(C)cc3)=NC2=O)cc(OC)c1O	-2	0	-2	50*[fluorescence artefact?]	-5
CCn1c2ccccc2c2cc(NC(=O)CSc3nnc(-c4ccc(OC)cc4)n3N)ccc21	9	30	5.2*	10	-11
Cc1ccc(N(C(=O)Cc2c[nH]c3ccccc23)C(C(=O)NC2CCCCC2)c2ccco2)cc1 (stereo unspecified)	-5	-6	-1	3	-10
CCCCn1cnc2c([nH]c3ccccc32)c1=O	1	9	0	6	-4
O=C(O)c1ccc(COc2c(F)c(F)c(F)c(F)c2F)o1	5	x	-1	x	x
COc1ccccc1C1C(C(C)=O)=C(C)N=c2s/c(=C\c3cc(OC)c(OC)c(OC)c3)c(=O)n21 (stereo unspecified)	2	-39	4	-1	17*
Cc1ccccc1-c1cc(C(=O)Nc2sc(C)c(C)c2C(N)=O)c2ccccc2n1	12	-41	0	13	17*
O=S(=O)(Nc1nc2ccccc2nc1N1CCN(c2ccccn2)CC1)c1ccc(Cl)cc1	-3	-17	-2	36*	-3
CCNc1nc2[nH]c(=O)c3c(c2s1)OC(N)=C(C#N)C3c1ccc(C)cc1 (stereo unspecified)	0	6	-2	86*[fluorescence artefact?]	-4
CC(=O)Nc1ccc(S(=O)(=O)NCC(=O)OCc2ccccc2)cc1	17	x	-1	x	x
N#C/C(=C/c1ccc(N2CCCCC2)o1)C(=O)Nc1ccc2ccccc2c1	4	x	-1	x	x
COc1ccc(C2C(C(=O)c3cccs3)=C(O)C(=O)N2c2nnc(C)s2)cc1OC (stereo unspecified)	1	0	-1	107*[fluorescence artefact?]	-7
CC(C)c1ccc(/C=C(\c2nc3ccccc3[nH]2)S(=O)(=O)c2ccccc2)cc1	0	x	-2	x	x
Cc1ccc(OC(=O)CCC(=O)NC(C)c2ccccc2)cc1 (stereo unspecified)	17	x	-1	x	x
CS(=O)(=O)c1nc(-c2cccs2)cc(C(F)(F)F)n1	38*	29	2	9	-1
CCOC(=O)c1sc(Nc2cccc(C)c2C)nc1C	-7	-15	-2	13	-5
COc1cc2c(cc1OC)C(CC#N)=NC(C)(C)C2	-3	-46	-2	1	18*
Cc1ccc(CO/N=C\Cc2snc(Sc3ncc(C(F)(F)F)cc3Cl)c2C#N)cc1	-11	-5	-3	60*	-3
Cc1ccc(C)c(NC(=O)/C(C#N)=C/c2ccc(Sc3nncn3C)c([N+](=O)[O-])c2)c1	2	x	-1	x	x
